Source: PubChem (Johns Hopkins Ion Channel Center)
Only some compounds are listed: those with a hit (about 3.5% of all), similar ones and a draw of the others.
RGS4 act: RGS4 potentiators or activators, primary screen, cell-based, HEK293 M3R inducible RGS4, calcium flux; carbachol calcium flux Fluo4; stronger effect = lower value; B-score at 10 µM; 310,000 compounds, 0.92% hits; AID 463111, 2010;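 active = B-score of the integrated calcium signal more than 4 SD below the library mean, with starting fluorescence not abnormally high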;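 also: negative B-score means reduced calcium response which marks RGS4 activation or potentiation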
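Material: M3R-expressing HEK293 line, RGS4 induced by doxycycline | Schedule: Overnight RGS4 induction, 30 min dye load 37 °C, 20 min compound RT | Measured by: Fluo4 fluorescence kinetic imaging of calcium | Read-out: Integrated calcium ratio converted to B score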
RGS4 inh: RGS4 inhibitors, primary screen, cell-based, HEK293 M3R inducible RGS4, calcium flux | Regulator of G-protein signaling 4 (Homo sapiens), P49798 | Fluo-4 calcium flux; stronger effect = higher value; triggered by carbachol at its EC20 | B-score at 10 µM | 310,000 compounds, 0.45% hits;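 active = B-score, a plate-corrected calcium signal, over three deviations above library mean, with baseline fluorescence within five deviations of library mean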;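 also: RGS4 expression induced by doxycycline in cells with stable M3 receptor; B-score is computed from the integrated fluorescence ratio over baseline after carbachol; higher B-score means a larger calcium signal and so more RGS4 inhibition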
Target sequence (P49798 whole entry, looked up): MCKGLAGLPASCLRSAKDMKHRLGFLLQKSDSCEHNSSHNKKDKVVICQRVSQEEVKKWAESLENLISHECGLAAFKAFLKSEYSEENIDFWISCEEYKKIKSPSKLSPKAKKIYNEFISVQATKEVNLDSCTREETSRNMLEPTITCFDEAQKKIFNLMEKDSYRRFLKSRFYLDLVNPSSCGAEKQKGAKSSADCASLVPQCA
MrgX1 antag: antagonists of human MrgX1 receptor, primary screen, HEK293 cells, Fluo-4 calcium flux | 310,000 compounds, 1.3% hits | B-score at 10 µM | Mas-related G-protein coupled receptor member X1 (Homo sapiens), Q96LB2 | BAM8-22 antagonism; stronger effect = lower value;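 active = calcium-response B-score plate-corrected more than 3 library SD below zero, starting fluorescence within 5 deviations, no agonist response on first addition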;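 also: peak minus trough fluorescence over baseline after final BAM8-22 challenge near maximal dose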
Target sequence (Q96LB2 whole entry, looked up): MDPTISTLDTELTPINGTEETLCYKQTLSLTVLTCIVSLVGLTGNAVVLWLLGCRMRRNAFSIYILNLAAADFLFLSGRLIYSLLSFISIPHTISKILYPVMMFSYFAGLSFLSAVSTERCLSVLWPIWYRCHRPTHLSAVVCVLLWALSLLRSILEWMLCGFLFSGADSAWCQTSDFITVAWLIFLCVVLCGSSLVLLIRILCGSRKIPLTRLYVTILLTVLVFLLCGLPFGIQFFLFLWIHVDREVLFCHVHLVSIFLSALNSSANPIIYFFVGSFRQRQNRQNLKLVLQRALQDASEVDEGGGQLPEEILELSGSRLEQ
MrgX1 PAM: positive allosteric modulators of MrgX1, primary screen, HEK293 cells, Fluo-4 calcium flux; Mas-related G-protein coupled receptor member X1 (Homo sapiens), Q96LB2; 310,000 compounds, 0.63% hits; FDSS; stronger effect = higher value; B-score at 10 µM;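 active = plate-corrected calcium response at least 3 library SD above typical, normal starting fluorescence, not activating the receptor alone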;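 also: compound read alongside a low EC10 to EC30 dose of BAM8-22 agonist; peak minus trough fluorescence over baseline measured at the second addition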
MrgX1 ag: agonists of human MrgX1 receptor, primary screen, HEK293 cells, Fluo-4 calcium flux; 310,000 compounds, 0.44% hits; Fluo-4 calcium fluorescence, agonist mode; stronger effect = higher value; B-score at 10 µM;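 active = calcium response B-score plate-corrected fluorescence ratio at least 3 library SD, with starting fluorescence B-score inside 5 SD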
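Test system: Stable human MrgX1 HEK293 cell line | Schedule: Overnight plating before 1 h dye loading | Read-out basis: Baseline-normalised fluorescence change ratio, B-scored | Detection: Kinetic calcium dye fluorescence, Fluo-4 NW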
MrgX1 antag conf: MrgX1 receptor antagonists, duplicate retest, confirmation, HEK293 cells, Fluo-4 calcium flux | shares compounds with MrgX1 antag | BAM8-22 calcium flux; stronger effect = lower value | remaining BAM8-22 calcium response % of control (stronger effect = lower value), % at 10 µM | 2,300 compounds, 19% hits | AID 602420, 2012;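 active = remaining agonist calcium response no higher than 100% minus 3 SD of agonist-only control wells, with starting fluorescence near control levels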;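 also: agonist BAM8-22 given at a near maximal EC90 to ECmax level; peak minus minimum fluorescence divided by baseline after agonist addition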
HEK293 Ca flux: nonspecific calcium signal in parental HEK293, confirmation, counter-screen for MrgX1 antagonist project, parental HEK293 cells, Fluo-4 calcium flux | shares compounds with MrgX1 antag | Fluo-4 calcium fluorescence, FDSS | fluorescence ratio F(max-min)/F0 at 10 µM | 4,000 compounds, 2% hits;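 active = duplicate-averaged calcium fluorescence ratio at least three times the standard deviation of buffer wells, a nonspecific response in parental cells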
HEK293 Ca counter: calcium response in parental HEK293 cells, primary screen, counter-screen for MrgX1 allosteric activator project, cell-based, Fluo-4 calcium flux, duplicate; shares compounds with MrgX1 antag; Fluo-4 fluorescence ratio; stronger effect = higher value; fluorescence ratio F(max-min)/F0 at 10 µM; 4,000 compounds, 0.4% hits; AID 624114, 2012;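 active = calcium fluorescence ratio, averaged over duplicates, at least 3 SD of the buffer-well ratio, meaning a nonspecific response in receptor-free cells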;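 also: untransfected parental HEK293 lacking MrgX1 used as counterscreen for MrgX1 allosteric activators; fluorescence change taken during the second addition on a kinetic imager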
HEK293 Ca cntr2: calcium response in parental HEK293 cells, primary screen, counter-screen for MrgX1 agonist project, cell-based, Fluo-4 calcium flux, duplicate, agonist mode. Fluo-4 calcium fluorescence (FDSS); stronger effect = higher value. 4,000 compounds, 8.7% hits. fluorescence ratio F(max-min)/F0 at 10 µM. shares compounds with MrgX1 antag;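 active = calcium fluorescence ratio at least three times the spread of buffer wells, meaning a non-specific response in parental cells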
Active calls of the source: *.

How did COC(OC)c1ccc(C#N)c(=O)[nH]1 do in these assays?
RGS4 act: inactive; RGS4 inh: inactive; MrgX1 antag: -6.23*; MrgX1 PAM: inactive; MrgX1 ag: inactive; MrgX1 antag conf: 83.2%*; HEK293 Ca flux: inactive; HEK293 Ca counter: inactive; HEK293 Ca cntr2: inactive

Results for O/N=C/c1cn(-c2ccccc2)nc1-c1ccc2c(c1)OCCO2 ?
RGS4 act: inactive; RGS4 inh: inactive; MrgX1 antag: inactive; MrgX1 PAM: inactive; MrgX1 ag: inactive

How did COc1ccc(F)cc1S(=O)(=O)Nc1cc2c3c(c1)CC(=O)N3CCC2 do in these assays?
RGS4 act: inactive; RGS4 inh: inactive; MrgX1 antag: inactive; MrgX1 PAM: inactive; MrgX1 ag: inactive

What do the screens show for `N=c1c(S(=O)(=O)c2ccc(Cl)cc2)cc2c(=O)n3ccccc3nc2n1Cc1ccco1`?
RGS4 act: inactive; RGS4 inh: inactive; MrgX1 antag: inactive; MrgX1 PAM: inactive; MrgX1 ag: inactive

What do the screens show for `Fc1ccc(COc2ccccc2C(=S)N2CCCC2)cc1`?
RGS4 act: inactive; RGS4 inh: inactive; MrgX1 antag: -5.4*; MrgX1 PAM: inactive; MrgX1 ag: inactive; MrgX1 antag conf: inactive; HEK293 Ca flux: inactive; HEK293 Ca counter: inactive; HEK293 Ca cntr2: inactive

Results for O=C(CSc1nnc(-c2ccc(F)cc2)c2ccccc12)Nc1ccccc1Cl ?
RGS4 act: inactive; RGS4 inh: inactive; MrgX1 antag: inactive; MrgX1 PAM: inactive; MrgX1 ag: inactive

Results for CCCCCCCCCCOC(=O)Cn1c(COc2ccc(Cl)cc2)[n+](C)c2ccccc21 ?
RGS4 act: inactive; RGS4 inh: inactive; MrgX1 antag: -10.3*; MrgX1 PAM: inactive; MrgX1 ag: inactive; MrgX1 antag conf: inactive; HEK293 Ca flux: inactive; HEK293 Ca counter: inactive; HEK293 Ca cntr2: inactive

How did O=C1ON=C(c2ccccc2)/C1=C\c1ccco1 do in these assays?
RGS4 act: inactive; RGS4 inh: inactive; MrgX1 antag: inactive; MrgX1 PAM: inactive; MrgX1 ag: inactive

What do the screens show for `CSc1ccc(S(=O)(=O)N2CCC(C(=O)NCC3CCCO3)CC2)cc1` (centres undefined)?
RGS4 act: inactive; RGS4 inh: inactive; MrgX1 antag: inactive; MrgX1 PAM: inactive; MrgX1 ag: inactive

How did CCCCn1c(=O)[nH]c(=O)c2c1ncn2Cc1ccco1 do in these assays?
RGS4 act: inactive; RGS4 inh: inactive; MrgX1 antag: inactive; MrgX1 PAM: inactive; MrgX1 ag: inactive

What do the screens show for `CCOc1ccccc1N1CCN(C(=O)c2cc(-c3cccnc3)nc3c(Cl)cccc23)CC1`?
RGS4 act: inactive; RGS4 inh: inactive; MrgX1 antag: -5.81*; MrgX1 PAM: inactive; MrgX1 ag: inactive; MrgX1 antag conf: inactive; HEK293 Ca flux: 0.421*; HEK293 Ca counter: inactive; HEK293 Ca cntr2: inactive

How did COc1ccc(CNC(=O)OCCN2CCN(Cc3ccccc3)CCC2=O)cc1 do in these assays?
RGS4 act: inactive; RGS4 inh: inactive; MrgX1 antag: -4.85*; MrgX1 PAM: inactive; MrgX1 ag: inactive; MrgX1 antag conf: inactive; HEK293 Ca flux: inactive; HEK293 Ca counter: inactive; HEK293 Ca cntr2: inactive

What do the screens show for `CCOc1ccccc1NC(=O)c1cc(Cl)ccc1NC(=O)c1ccco1`?
RGS4 act: inactive; RGS4 inh: inactive; MrgX1 antag: -5.22*; MrgX1 PAM: inactive; MrgX1 ag: inactive; MrgX1 antag conf: inactive; HEK293 Ca flux: inactive; HEK293 Ca counter: inactive; HEK293 Ca cntr2: inactive

Results for CS(=O)(=O)c1ccc(C(=O)OCc2nnc(-c3ccc(Cl)cc3)o2)cc1[N+](=O)[O-] ?
RGS4 act: inactive; RGS4 inh: inactive; MrgX1 antag: inactive; MrgX1 PAM: inactive; MrgX1 ag: inactive

What do the screens show for `CC1CCc2nc3ccccc3c(C(=O)OCC(=O)N3CCc4ccccc43)c2C1` (centres undefined)?
RGS4 act: inactive; RGS4 inh: inactive; MrgX1 antag: inactive; MrgX1 PAM: inactive; MrgX1 ag: inactive

What do the screens show for `O=c1[nH]c2ccccc2nc1/C=C/c1ccc(F)cc1`?
RGS4 act: inactive; RGS4 inh: inactive; MrgX1 antag: -7.97*; MrgX1 PAM: inactive; MrgX1 ag: inactive; MrgX1 antag conf: inactive; HEK293 Ca flux: inactive; HEK293 Ca counter: inactive; HEK293 Ca cntr2: inactive

Results for CCOCCCNC(=S)Nc1ccc2nc(N3CCOCC3)cc(C)c2c1 ?
RGS4 act: inactive; RGS4 inh: inactive; MrgX1 antag: inactive; MrgX1 PAM: inactive; MrgX1 ag: inactive

How did COc1ccc(C)cc1NC(=S)N1CC(C)OC(C)C1 (centres undefined) do in these assays?
RGS4 act: inactive; RGS4 inh: inactive; MrgX1 antag: inactive; MrgX1 PAM: inactive; MrgX1 ag: inactive

What do the screens show for `C=CCn1c(SCc2nc3cc(C(=O)OC)ccc3c(=O)[nH]2)nc2sc(CC)cc2c1=O`?
RGS4 act: inactive; RGS4 inh: inactive; MrgX1 antag: -4.8*; MrgX1 PAM: inactive; MrgX1 ag: inactive; MrgX1 antag conf: inactive; HEK293 Ca flux: inactive; HEK293 Ca counter: inactive; HEK293 Ca cntr2: inactive

Results for O=C(Nc1cccc(NC(=O)c2cncc(Br)c2)c1)c1cncc(Br)c1 ?
RGS4 act: inactive; RGS4 inh: inactive; MrgX1 antag: inactive; MrgX1 PAM: inactive; MrgX1 ag: inactive
